Source: ChEMBL document CHEMBL3612047, “Synthesis, antiproliferative activity and possible mechanism of action of novel 2-acetamidobenzamides bearing the 2-phenoxy functionality” (Bioorg Med Chem, 2015)
The source made the active and inactive calls. The rule behind the calls is not given here.

Legend:
SW-620 = assay: Growth inhibition of human SW620 cells by NCI standard protocol based method; assay type: functional
Summary of the method: (§1)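 NCI 60-cell-line screen, standard NCI protocol. Single high dose of 10⁻⁵ M first, then a 5-dose assay across the full panel. Reported as GI₅₀, TGI and LC₅₀, the molar concentrations giving 50% net growth inhibition, total growth inhibition and 50% net cell death. Where an effect was not reached, the highest tested concentration was used.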

K562 [1] = assay: Induction of mitotic arrest in human K562 cells; assay type: functional, cell-based
[2] = Growth inhibition of human COLO205 cells by NCI standard protocol based method; assay type: functional; conditions: COLO 205
Summary of the method: (§2)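 NCI full 60-cell-line panel, 5-dose assay to the NCI standard protocol. GI₅₀ is the molar concentration inhibiting 50% net cell growth. Mean graph midpoint is averaged over all lines; where the effect is not reached, the highest tested concentration is used.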

NCI-H23 = assay: Growth inhibition of human NCI-H23 cells by NCI standard protocol based method; assay type: functional; summary of the method: as §2
[3] = Growth inhibition of human HCC2998 cells by NCI standard protocol based method; assay type: functional; conditions: HCC 2998; summary of the method: as §2
NCI-H226 = assay: Growth inhibition of human NCI-H226 cells by NCI standard protocol based method; assay type: functional; summary of the method: as §2
UACC-62 = assay: Growth inhibition of human UACC62 cells by NCI standard protocol based method; assay type: functional; summary of the method: as §1
MCF7 = assay: Growth inhibition of human MCF7 cells by NCI standard protocol based method; assay type: functional; summary of the method: as §2
[4] = Growth inhibition of human HOP92 cells by NCI standard protocol based method; assay type: functional; conditions: HOP-92; summary of the method: as §2
IGROV-1 = assay: Growth inhibition of human IGROV1 cells by NCI standard protocol based method; assay type: functional; summary of the method: as §2
HCT-15 = assay: Growth inhibition of human HCT15 cells by NCI standard protocol based method; assay type: functional; summary of the method: as §2
[5] = Growth inhibition of human SF539 cells by NCI standard protocol based method; assay type: functional; conditions: SF-539; summary of the method: as §2
HT-29 = assay: Growth inhibition of human HT-29 cells by NCI standard protocol based method; assay type: functional; summary of the method: as §2
MDA-MB-468 = assay: Growth inhibition of human MDA-MB-468 cells by NCI standard protocol based method; assay type: functional; summary of the method: as §2
SK-OV-3 = assay: Growth inhibition of human SKOV3 cells by NCI standard protocol based method; assay type: functional; summary of the method: as §1
HOP-62 = assay: Growth inhibition of human HOP62 cells by NCI standard protocol based method; assay type: functional; summary of the method: as §2
M14 = assay: Growth inhibition of human M14 cells by NCI standard protocol based method; assay type: functional; summary of the method: as §2
HL-60(TB) = assay: Growth inhibition of human HL-60(TB) cells by NCI standard protocol based method; assay type: functional
Summary of the method: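 Tested in the NCI 60-cell-line screen under its standard protocol. A single-dose prescreen was run at 10⁻⁵ M, then a five-dose assay. GI50 is the molar concentration that inhibits net cell growth by 50%.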

Tubulin (Homo sapiens) = Tubulin (Homo sapiens) (UniProt P68371+Q9H4B7+P0DPH7+P68366+Q13509+Q71U36+P04350+Q3ZCM7+P07437+P68363+Q9BQE3+Q6PEY2+Q13885+Q9BVA1+Q9BUF5); assay: Inhibition of colchicine binding to tubulin (unknown origin); assay type: protein-complex assay
K562 [6] = assay: Growth inhibition of human K562 cells at 10 uM incubated for 24 hrs by trypan blue dye exclusion assay; assay type: functional; conditions: K562, 24 h, read-out: GI
Summary of the method: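 K562 cells in medium with 5% FBS at 37 °C, 5% CO₂. About 2 × 10⁵ cells/mL cultured 24 h, then compound added at 10 μM. After 24 h exposure, cells counted by hemocytometer and viability scored by trypan blue exclusion, reported as percent growth inhibition.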

MDA-MB-435 = assay: Growth inhibition of human MDA-MB-435 cells by NCI standard protocol based method; assay type: functional; summary of the method: as §2
A498 = assay: Growth inhibition of human A498 cells by NCI standard protocol based method; assay type: functional; summary of the method: as §2
OVCAR-3 = assay: Growth inhibition of human OVCAR3 cells by NCI standard protocol based method; assay type: functional; summary of the method: as §2
SF-268 = assay: Growth inhibition of human SF268 cells by NCI standard protocol based method; assay type: functional; summary of the method: as §2
[7] = Growth inhibition of human NCI60 cells by NCI standard protocol based method; assay type: functional; summary of the method: as §2
K562 [8] = assay: Selectivity index, ratio of IC50 for human HuDe cells to IC50 human K562 cells
Summary of the method: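 Index taken as the ratio of HuDe to K562 IC₅₀. For K562: about 2 × 10⁵ cells/mL, compounds added at graded concentrations, viable count by trypan blue exclusion with a hemocytometer after 24 h. For HuDe primary epidermal cells: 2 × 10⁴ cells/mL, drugs or 0.1% DMSO added 24 h after seeding, MTT read at 570 nm (690 nm blank) after 72 h.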

SK-MEL-2 = assay: Growth inhibition of human SK-MEL-2 cells by NCI standard protocol based method; assay type: functional; summary of the method: as §2
[9] = Growth inhibition of human RXF393 cells by NCI standard protocol based method; assay type: functional; conditions: RXF 393; summary of the method: as §2
SNB-75 = assay: Growth inhibition of human SNB75 cells by NCI standard protocol based method; assay type: functional; summary of the method: as §1
CCRF-CEM = assay: Growth inhibition of human CCRF-CEM cells by NCI standard protocol based method; assay type: functional; summary of the method: as §2
K562 [10] = assay: Growth inhibition of human K562 cells by NCI standard protocol based method; assay type: functional; summary of the method: as §2
KM12 = assay: Growth inhibition of human KM12 cells by NCI standard protocol based method; assay type: functional; summary of the method: as §2
[11] = Growth inhibition of human RPMI8226 cells by NCI standard protocol based method; assay type: functional; conditions: RPMI-8226; summary of the method: as §2
PC-3 = assay: Growth inhibition of human PC3 cells by NCI standard protocol based method; assay type: functional; summary of the method: as §2
[12] = Growth inhibition of human SF295 cells by NCI standard protocol based method; assay type: functional; conditions: SF-295; summary of the method: as §2
ACHN = assay: Growth inhibition of human ACHN cells by NCI standard protocol based method; assay type: functional; summary of the method: as §2
K562 [13] = assay: Growth inhibition of human K562 cells incubated for 24 hrs by trypan blue dye exclusion assay; assay type: functional, cell-based; conditions: K562, 24 h
Summary of the method: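 K562 cells, about 2 × 10⁵ cells/mL, precultured 24 h, then exposed 24 h to a range of compound concentrations. Viable cells counted by hemocytometer with trypan blue exclusion to derive IC₅₀.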

OVCAR-5 = assay: Growth inhibition of human OVCAR5 cells by NCI standard protocol based method; assay type: functional; summary of the method: as §2
SR = assay: Growth inhibition of human SR cells by NCI standard protocol based method; assay type: functional; summary of the method: as §1
DU-145 = assay: Growth inhibition of human DU145 cells by NCI standard protocol based method; assay type: functional; summary of the method: as §2
[14] = Growth inhibition of human MOLT4 cells by NCI standard protocol based method; assay type: functional; conditions: MOLT-4; summary of the method: as §2
786-0 = assay: Growth inhibition of human 786-0 cells by NCI standard protocol based method; assay type: functional; summary of the method: as §2
U-251 = assay: Growth inhibition of human U251 cells by NCI standard protocol based method; assay type: functional; summary of the method: as §1
CAKI-1 = assay: Growth inhibition of human CAKI-1 cells by NCI standard protocol based method; assay type: functional; summary of the method: as §2
UO-31 = assay: Growth inhibition of human UO31 cells by NCI standard protocol based method; assay type: functional; summary of the method: as §1

For NC(=O)c1cc(I)ccc1NC(=O)COc1ccccc1, the GI50 (SW-620) was 454 nM, the Activity (K562 [1]) was “Active” and the GI50 [2] was 353 nM. It also gave a GI50 (NCI-H23) of 657 nM, a GI50 [3] of 2950 nM and a GI50 (NCI-H226) of 4940 nM. It also gave a GI50 (UACC-62) of 701 nM, a GI50 (MCF7) of 230 nM and a GI50 [4] of 1500 nM. For the same compound, the GI50 (IGROV-1) was 1370 nM, the GI50 (HCT-15) was 253 nM and the GI50 [5] was 249 nM. It also gave a GI50 (HT-29) of 349 nM, a GI50 (MDA-MB-468) of 351 nM and a GI50 (SK-OV-3) of 3170 nM. The GI50 (HOP-62) was 824 nM, the GI50 (M14) was 389 nM and the GI50 (HL-60(TB)) was 339 nM. The inhibition (Tubulin (Homo sapiens)) was “inactive”, the inhibition of growth at 10 µM (K562 [6]) was 73% and the GI50 (MDA-MB-435) was 101 nM. For the same compound, the GI50 (A498) was 1020 nM, the GI50 (OVCAR-3) was 321 nM and the GI50 (SF-268) was 934 nM. The GI50 [7] was 692 nM, the LC50 [7] was 89100 nM and the TGI ([7]; read-out: pTGI (converted)) was 35500 nM. For the same compound, the “Ratio IC50” value (K562 [8]) was 1987.5, the GI50 (SK-MEL-2) was 463 nM and the GI50 [9] was 413 nM. The GI50 (SNB-75) was 215 nM, the GI50 (CCRF-CEM) was 382 nM and the GI50 (K562 [10]) was 161 nM. The GI50 (KM12) was 308 nM, the GI50 [11] was 553 nM and the GI50 (PC-3) was 428 nM. The GI50 [12] was 223 nM, the GI50 (ACHN) was 1320 nM and the IC50 (K562 [13]) was 160 nM. For the same compound, the GI50 (OVCAR-5) was 1680 nM, the GI50 (SR) was 221 nM and the GI50 (DU-145) was 444 nM. For the same compound, the GI50 [14] was 1100 nM, the GI50 (786-0) was 1070 nM and the GI50 (U-251) was 396 nM. It also gave a GI50 (CAKI-1) of 519 nM and a GI50 (UO-31) of 2870 nM.
